Measurements gathered from unrelated publications.
Values after ≈ are worked out from the molar mass of the structure shown.

| Structure (SMILES) | tested on | test | system | setting | endpoint | result |
| --- | --- | --- | --- | --- | --- | --- |
| C[C@]12CCC(=O)C[C@@H]1CC[C@@H]1[C@@H]2CC[C@@]2(C)[C@H]1CC[C@]2(C)O | NIH3T3 | cell growth or viability, MTT |  | 24 h | IC50 | > 30 µM |
| O=C(c1ccc(F)cc1)c1c[nH]c2ncc(-c3ccc(N4CCOCC4)nc3)cc12 | A549 | cell growth or viability, MTT |  | 10 µM, 48 h | viability | 77.1% |
| COC(=O)C(Cc1ccccc1)n1c(C)nc2c(N)nc(N)nc21 (stereo not shown) | unidentified influenza virus | viral replication | A549, H1N1 PR8 | 24 h | IC50 | 0.039 µM |
| N=C(N)c1ccc(OCCCCCOc2ccc(C(=N)N)cc2)cc1 | Leishmania donovani | parasite growth |  | amastigote | IC90 | 9 µg/mL (≈ 26.4 µM) |
| Oc1c(Cl)cc(Cl)c(Cl)c1Cc1c(O)c(Cl)cc(Cl)c1Cl | Betapolyomavirus hominis | viral replication, inhibitor, qPCR | Vero | 30 µM, 5 days | inhibition | ~70% |
| Cc1c(C)c2c(c(C)c1O)CCC(C)(C(=O)O)O2 (stereo not shown) |  | ABTS scavenging |  | 1 h | IC50 | 20.1 µM |
| CC(C)=CCC/C(C)=C/COc1cc(O)cc(O)c1C(=O)c1ccccc1 |  | ABTS scavenging |  |  | IC50 | 3750 µM |
| CCOC(=O)C1=C[C@@H](OC(CC)CC)[C@H](NC(C)=O)[C@@H](N)C1 | unidentified influenza virus | viral replication | A549, H1N1 PR8 | 24 h | IC50 | 0.18 µM |
| C[C@]1(COc2ccc(N3CCC(Oc4ccc(OC(F)(F)F)cc4)CC3)cc2)Cn2cc([N+](=O)[O-])nc2O1 | Leishmania donovani | parasite growth |  | promastigote | IC50 | 0.249 µM |
| O=C(NCCCNc1c2c(nc3ccccc13)CCCC2)c1ccccc1O |  | ABTS scavenging |  | 1 h | IC50 | 27.7 µM |
| O=C(N/N=C1\C(=O)N(Cc2ccccc2)c2ccc(Cl)cc21)c1cc2ccccc2[nH]1 | A549 | cell growth or viability |  |  | IC50 | 0.76 µM |
| COc1cc(Nc2nc(C#N)cc3c(-c4ccccc4)n[nH]c23)cc(OC)c1OC | PC-3 | cell growth or viability, MTS |  | 48 h | IC50 | 4.3 µM |
| Cc1nc2c(N)nc(=O)[nH]c2n1C(Cc1c[nH]c2ccccc12)C(=O)O (stereo not shown) | unidentified influenza virus | viral replication | A549, H1N1 PR8 | 24 h | IC50 | 0.51 µM |
| O=C(N/N=C1\C(=O)N(Cc2ccccc2)c2ccc(F)cc21)c1cc2ccccc2[nH]1 | A549 | cell growth or viability |  | 30 µM | inhibition | 99.1% |
| CC(C)(C)OC(=O)N1CCN(c2ccc(-c3cnc4[nH]cc(C(=O)c5ccc(F)cc5)c4c3)cc2)CC1 | A549 | cell growth or viability, MTT |  | 10 µM, 48 h | viability | 91.5% |
| Cc1nc2c(N)nc(N)nc2n1C(Cc1ccc(O)cc1)C(=O)O (stereo not shown) | unidentified influenza virus | viral replication | A549, H1N1 PR8 | 24 h | IC50 | 0.024 µM |
| COc1ccc(O)c(C(C)(C)C)c1 |  | ABTS scavenging |  |  | IC50 | 5.07 µg/mL |
| COc1ccc2c(c1)/C(=N/NC(=O)c1cc3ccccc3[nH]1)C(=O)N2Cc1ccccc1 | A549 | cell growth or viability |  | 30 µM | inhibition | 97.4% |
| Cc1nc2c(N)nc(N)nc2n1CC(=O)O | unidentified influenza virus | viral replication | A549, H1N1 PR8 | 24 h | IC50 | 0.526 µM |
| Nc1ncnc2c([C@@H]3N[C@H](CO)[C@@H](O)[C@H]3O)c[nH]c12 | unidentified influenza virus | viral replication, inhibitor | MDCK | 0.1 µM | inhibition | 0% |
| C[C@@H]1[C@H](O)[C@@H](C)/C=C/C=C/C=C/C=C/C=C/C=C/C=C/[C@H](O[C@@H]2O[C@H](C)[C@@H](O)[C@H](N)[C@@H]2O)C[C@@H]2O[C@](O)(C[C@@H](O)C[C@@H](O)[C@H](O)CC[C@@H](O)C[C@@H](O)CC(=O)O[C@H]1C)C[C@H](O)[C@H]2C(=O)O | Leishmania donovani | parasite growth |  | amastigote | IC50 | 0.21 µg/mL |
| O=C(c1cccc(F)c1)c1c[nH]c2ncc(-c3ccc(N4CCNCC4)nc3)cc12 | A549 | cell growth or viability, MTT |  | 10 µM, 48 h | viability | 62.8% |
| CCOC(=O)c1c([C@@H]2C[C@H]2c2ccccc2)n(C)c2ccc(O)cc12 (relative stereo) | Punta Toro virus | cytopathic effect |  |  | MIC50 | > 100 µg/mL |
| O=C(c1ccc(F)cc1)c1c[nH]c2ncc(-c3ccc(N4CCNCC4)cc3)cc12 | A549 | cell growth or viability, MTT |  | 10 µM, 48 h | viability | 89.1% |
| Cc1cc(C(C)(C)C)c(O)c(C(C)(C)C)c1 |  | ABTS scavenging, absorbance |  | 5 min | IC50 | 0.08 µM |
